Experimental data as given in ChEMBL document CHEMBL2321715, “Design and synthesis of novel 2-methyl-4,5-substitutedbenzo[f]-3,3a,4,5-tetrahydro-pyrazolo[1,5-d][1,4]oxazepin-8(7H)-one derivatives as telomerase inhibitors” (Bioorg Med Chem Lett, 2013).
pIC50: −log10 of the molar value. Active and inactive are the calls of the source. The rule behind the calls is not given here.

Key:
[1] = Downregulation of TERT expression in human MGC803 cells after 48 hrs by Western blot analysis; assay type: functional, cell-based; settings: MGC-803
Method in brief: (§1)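 MGC-803 cells exposed 48 h; lysed in RIPA buffer, protein measured by BCA, […] total protein run on SDS–PAGE and blotted to PVDF. Primary antibodies 1 h in TBS/Tween-20 (0.075%) with 3% Marvel: anti-TERT, anti-β-actin, anti-Cyclin D1, anti-phospho-AKT, anti-AKT, each 1:500. HRP secondaries, ECL detection. DMSO vehicle control; LY used as comparator.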

[2] = target: Telomerase reverse transcriptase (Homo sapiens, UniProt O14746); assay: Inhibition of telomerase activity in human MGC803 cells after 24 hrs by TRAP-PCR-ELISA assay
Sequence of Telomerase reverse transcriptase (O14746 whole entry): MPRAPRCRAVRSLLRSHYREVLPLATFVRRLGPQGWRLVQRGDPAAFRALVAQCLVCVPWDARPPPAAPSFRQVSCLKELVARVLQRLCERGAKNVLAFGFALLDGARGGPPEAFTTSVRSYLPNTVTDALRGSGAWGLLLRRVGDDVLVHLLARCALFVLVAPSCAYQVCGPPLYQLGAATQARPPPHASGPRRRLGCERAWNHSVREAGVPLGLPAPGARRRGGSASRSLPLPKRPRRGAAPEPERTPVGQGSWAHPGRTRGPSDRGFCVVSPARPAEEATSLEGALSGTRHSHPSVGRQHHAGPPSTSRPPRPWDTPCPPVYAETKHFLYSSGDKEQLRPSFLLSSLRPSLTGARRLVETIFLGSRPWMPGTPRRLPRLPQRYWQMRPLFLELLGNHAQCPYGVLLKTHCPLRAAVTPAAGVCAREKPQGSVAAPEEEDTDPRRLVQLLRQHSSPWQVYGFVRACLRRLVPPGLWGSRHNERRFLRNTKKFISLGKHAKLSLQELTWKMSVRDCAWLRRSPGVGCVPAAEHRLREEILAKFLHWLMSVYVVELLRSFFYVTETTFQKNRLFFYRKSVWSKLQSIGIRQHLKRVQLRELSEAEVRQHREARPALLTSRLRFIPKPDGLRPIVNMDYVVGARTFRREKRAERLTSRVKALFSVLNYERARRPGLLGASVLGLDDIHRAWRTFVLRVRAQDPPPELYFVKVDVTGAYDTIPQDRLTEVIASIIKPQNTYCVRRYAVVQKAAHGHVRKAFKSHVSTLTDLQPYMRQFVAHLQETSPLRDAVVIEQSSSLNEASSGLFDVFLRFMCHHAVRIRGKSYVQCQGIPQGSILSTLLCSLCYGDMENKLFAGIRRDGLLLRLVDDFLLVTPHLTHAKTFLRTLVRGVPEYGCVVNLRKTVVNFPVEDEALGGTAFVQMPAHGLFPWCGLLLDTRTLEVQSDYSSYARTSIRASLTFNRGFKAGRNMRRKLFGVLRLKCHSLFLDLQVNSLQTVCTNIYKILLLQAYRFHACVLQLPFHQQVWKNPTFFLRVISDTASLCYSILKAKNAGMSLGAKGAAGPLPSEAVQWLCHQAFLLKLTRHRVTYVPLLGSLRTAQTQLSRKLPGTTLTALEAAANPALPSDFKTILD

MGC-803 = assay: Inhibition of PI3K-mediated Akt phosphorylation in human MGC803 cells after 48 hrs by Western blot analysis; assay type: cell-based; method in brief: as §1
[3] = Downregulation of cyclin D1 expression in human MGC803 cells after 48 hrs by Western blot analysis; assay type: functional, cell-based; settings: MGC-803; method in brief: as §1

| Compound | pIC50 [2] | Activity [1] | inhibition (MGC-803) | Activity [3] |
| --- | --- | --- | --- | --- |
| COc1cccc2c1OCC(=O)N1N=C(C)CC21 (centres undefined) | 4.97 | Active | – | – |
| CC[n+]1c(-c2ccccc2)c2cc(N)ccc2c2ccc(N)cc21 [HOMIDIUM BROMIDE] | 5.62 | – | – | – |
| CC1=NN2C(=O)COc3ccc(C(F)(F)F)cc3C2C1 (centres undefined) | 5.50 | Active | – | – |
| CC1=NN2C(=O)COc3c(Br)cc(Br)cc3C2C1 (centres undefined) | 6.11 | Active | Active | Active |

Continued, in another order:

| pIC50 [2] | Compound | Activity [1] | inhibition (MGC-803) | Activity [3] |
| --- | --- | --- | --- | --- |
| 5.18 | CC1=NN2C(=O)COc3cc([N+](=O)[O-])ccc3C2C1 (centres undefined) | – | – | – |
| 5.68 | CC1=NN2C(=O)COc3c(F)cccc3C2C1 (centres undefined) | Active | – | – |
| 5.77 | CC1=NN2C(=O)COc3ccc(Cl)cc3C2C1 (centres undefined) | Active | Active | Active |
| 4.83 | CC1=NN2C(=O)COc3ccccc3C2C1 (centres undefined) | – | – | – |
| 4.66 | CC1=NN2C(=O)COc3cc(C)ccc3C2C1 (centres undefined) | Active | – | – |
